The nature of data set [1]: Chemical stability of the compound. The format is physicochemical.
The subject of another data set is EMT6. As to the kind of experiment: Cytotoxicity against mouse EMT6 cells after 72 hrs by crystal violet staining. It is filed as functional. Particulars: EMT6, 72 h, read-out: LD50 (the source's name).
The nature of data set [2]: Cytotoxicity against mouse PancO2 cells after 72 hrs by crystal violet staining. It is filed as functional. Conditions: read-out: LD50 (the source's name).
The nature of data set [3]: Inhibition of human recombinant Trx1/TrxR assessed as reduction in number of free thiols from reduced insulin after 30 mins by insulin reduction assay. The procedure, abridged:
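At least seven compound concentrations. Incubated 30 min at 37 °C, stopped with 8 mM DTNB in 8 M guanidine HCl, A412. IC50 from four-parameter logistic fit. Triplicates, mean ± SD, n ≥ 3.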

A further data set relates to K562. The experiment in a line: Cytotoxicity against human K562 cells after 72 hrs by MTT assay. Conditions: K562, 72 h, read-out: LD50 (the source's name). It is filed as functional. In a few lines: (§1)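 Suspension cells were grown in RPMI-1640 with 10% heat-inactivated FBS and exposed to compound for 72 h with DMSO ≤1%. MTT (5 mg/mL solution) was added for 4 h, then plates were centrifuged, cells lysed in DMSO and read at A570. Viability is % of solvent controls, background-corrected; n ≥ 3.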
On the technique in general: Formazan colour is commonly taken as a measure of viable cells.

The subject of data set [4] is Raji. As to the kind of experiment: Cytotoxicity against human Raji cells after 72 hrs by MTT assay. The format is functional. Particulars: read-out: LD50 (the source's name). The procedure, abridged:
as §1

The next data set deals with Ramos. As to the kind of experiment: Cytotoxicity against human Ramos cells after 72 hrs by MTT assay. Particulars: read-out: LD50 (the source's name). It is filed as functional. The procedure, abridged:
as §1

Data set [5] can be described thus: Cytotoxicity against mouse B78 cells after 72 hrs by crystal violet staining. The format is functional. Conditions: B78, 72 h, read-out: LD50 (the source's name).
A further data set concerns CT26. As to the kind of experiment: Cytotoxicity against wild type mouse CT26 cells after 72 hrs by crystal violet staining. It is filed as functional. Particulars: CT26, 72 h, read-out: LD50 (the source's name).
In the next data set the test system is T-24. The experiment in a line: Cytotoxicity against human T24 cells after 72 hrs by crystal violet staining. Particulars: T-24, 72 h, read-out: LD50 (the source's name). The format is functional.
The nature of data set [6]: Cytotoxicity against mouse bone marrow cells after 72 hrs by XTT assay. Particulars: read-out: LD50. It is filed as cell-based, Bone marrow cell. In a few lines: (§2)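 hPBMC were isolated from healthy donors on Histopaque 1077 and kept in RPMI. Bone marrow came from female BALB/c mice and was cultured in Iscove's medium with 10% FBS and 100 U IL-3. After compound exposure, cells got XTT at 0.3 mg/mL for 4 h, read at A490 against 690 nm. Viability is % of DMSO controls; n ≥ 3.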

Data set [7] in a line: Cytotoxicity against mouse MEF cells. Conditions: read-out: LD50 (the source's name). The format is cell-based. In a few lines: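 Fibroblasts came from BALB/c embryos at E13.5 by 0.2% trypsin digestion at 37 °C for 10 min and were cultured in DMEM. Viability is % of solvent controls with DMSO ≤1%; n ≥ 3.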
Data set [8] is described as follows: Cytotoxicity against human PBMC cells after 72 hrs by XTT assay. Conditions: read-out: LD50. The format is cell-based. In a few lines: as §2
The subject of data set [9] is Raji. The experiment in a line: Induction of Trx mRNA expression in human Raji cells at 5 to 10 uM after 4 to 24 hrs by RT-PCR analysis. It is filed as functional, cell-based.
In data set [10] the test system is Raji. As to the kind of experiment: Induction of Trx protein expression in human Raji cells at 10 to 20 uM after 4 to 8 hrs by Western blot analysis. The format is functional, cell-based. The procedure, abridged:
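Raji cells exposed to compound for 4 and 8 h, washed and lysed in 0.1% NP40 with protease inhibitors. Equal protein (BCA) run on 15% SDS-PAGE and blotted to nitrocellulose, blocked in TBST with 5% BSA. Probed overnight with rabbit anti-thioredoxin and mouse anti-tubulin, then HRP secondaries for 45 min. ECL luminol/coumaric acid detection.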
On the technique in general: Immunoblotting shows a protein as a band on a membrane.

Data set [11] has as its system Mus musculus. As to the kind of experiment: Toxicity in mouse EMT6 cells allografted BALB/c mouse assessed as change in body weight at 14 mg/kg, ip qd for 7 days measured on day 5. The format is organism-based. Details: dose 14 mg/kg, route intraperitoneal. Particulars: in vivo, 168 h. In a few lines: (§3)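 BALB/c mice, 8−12 weeks old, inoculated sc with 3.5 × 10^5 EMT6 cells into the depilated right thigh. Intraperitoneal dosing in DMSO began on day 7, when tumors reached a longer diameter of 5−7 mm, and was given daily. Controls received ip DMSO. Tumor volume was followed by calipers as longer × shorter²/2. Survival and body weight were monitored.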

Data set [12] concerns Mus musculus. The experiment in a line: Toxicity in mouse EMT6 cells allografted BALB/c mouse assessed as mortality at 14 mg/kg, ip qd for 7 days measured on day 5. The format is organism-based. Particulars: in vivo, 168 h. Details: dose 14 mg/kg, route intraperitoneal. In a few lines: as §3
Data set [13] is described as follows: Solubility of the compound in biological media. The format is ADME.

Active and inactive are the calls of the source. No cut-off for these calls is given here.

One may read the IC50 as the concentration at which inhibition is half-maximal. As to `C=C(COC(=O)c1c(C(F)(F)F)cccc1C(F)(F)F)C(=O)OC`, in data set [1], the Stability entry was “Unstable”. Besides, the CC50 (with EMT6; in data set [2]) was over 25 µM each time. Moreover, in [3], the IC50 is 0.4 µM.

Turning to `CC(C)C[C@@H](C(=O)NCC(=O)OCc1ccccc1)N(Cc1ccccc1)C(=O)C(CI)CI`, the IC50 in data set [3] is over 50 µM.

As for `CCC(C)SSc1ncc[nH]1` (stereo unspecified) [PX-12], the CC50 was 5.5 µM in the data set on K562; 8.8 µM with Raji [4]; 3.4 µM in the data set on Ramos; 5 µM in data set [5]; 5.2 µM with CT26; 11.6 µM in the data set on EMT6. For the same compound, the figures for the CC50 (in data set [2]; in the data set with T-24; in data set [7]) were 3.9 µM, 4.6 µM and 2.7 µM, respectively. For the same compound, the IC50 in data set [3] is 12.3 µM. For the same compound, the CC50 at 72 h in data set [6] is over 12.5 µM; in [8], over 25 µM. Besides, the result in the data set on Raji [9] and in the data set on Raji [10] was Active. Further, the Activity entry with Mus musculus [11] and in the data set on Mus musculus [12] was “Toxic” throughout.

In the case of `CC(C)C[C@@H](C(=O)NCC(=O)OCc1ccccc1)N(Cc1ccccc1)C(=O)C(CBr)CBr`, the IC50 in data set [3] was over 50 µM.

In the case of `C=C(CBr)C(=O)N(Cc1ccc(OC)cc1OC)[C@@H](CC(C)C)C(=O)NCC(=O)OCC`, the CC50 (with EMT6; in data set [2]) was over 50 µM in each case. In addition, the IC50 in [3] is 8.9 µM.

For the compound `COC(=O)C(CBr)CBr`, the CC50 (in the data set on EMT6; in data set [2]) was over 50 µM each time. Besides, the 50% inhibitory concentration (IC50) in [3] is 1.2 µM.

In the case of `C=C(C)C(=O)N(Cc1ccccc1)[C@@H](CC(C)C)C(=O)NCC(=O)OCc1ccccc1`, the CC50 (with EMT6; in data set [2]) was over 50 µM each time. The IC50 in data set [3] is over 50 µM.

Turning to `C=C(CBr)C(=O)N(Cc1ccccc1)[C@@H](CC(C)C)C(=O)NCC(=O)OCc1ccccc1`, the CC50 (in the data set with EMT6; in data set [2]) was over 50 µM in each case. Moreover, the IC50 in data set [3] stood at 10 µM.

As for `C=C(CBr)C(=O)N[C@@H](CC(C)C)C(=O)NCC(=O)OCC`, the CC50 with EMT6 was over 25 µM; in data set [2] it was over 50 µM. In [3], the IC50 stood at 2.4 µM.

For the compound `COC(=O)C(C)(CBr)CBr`, the IC50 in data set [3] was over 50 µM.

For `Cc1ccc(S(=O)(=O)OCC(COS(=O)(=O)c2ccc(C)cc2)C(=O)N(Cc2ccccc2)[C@@H](CC(C)C)C(=O)NCC(=O)OCc2ccccc2)cc1`, the IC50 in data set [3] is over 50 µM.

Consider `C=C(CBr)C(=O)OC` [METHYL BROMOMETHYL ACRYLATE], for which the CC50 (in the data set with EMT6; in [2]) was over 50 µM in each case. Moreover, in data set [3], the IC50 is 0.44 µM.

Consider `C=C(COC(=O)c1c(Cl)cccc1Cl)C(=O)OC`, for which the Stability result in data set [1] was “Unstable”. For the same compound, the CC50 (in the data set on EMT6; in [2]) was over 25 µM throughout. Besides, the IC50 in data set [3] stood at 0.2 µM.

For `C=C(CI)C(=O)N(Cc1ccccc1)[C@@H](CC(C)C)C(=O)NCC(=O)OCc1ccccc1`, the CC50 (with EMT6; in [2]) was over 50 µM each time. In addition, the IC50 in [3] was determined as 3.9 µM.

For the compound `C=C(COS(=O)(=O)c1ccc(C)cc1)C(=O)N(Cc1ccccc1)[C@@H](CC(C)C)C(=O)NCC(=O)OCc1ccccc1`, the CC50 (with EMT6; in data set [2]) was over 50 µM throughout. In addition, the IC50 in [3] stood at 22.3 µM.

In the case of `C=C(COC(=O)c1c(Cl)cccc1Cl)C(=O)N[C@@H](CC(C)C)C(=O)NCC(=O)OCC`, in data set [13], the solubility result was “Insoluble”. Besides, the figures for the CC50 (in the data set on EMT6; in [2]) were 5.5 µM and 3 µM, respectively. Moreover, the IC50 in [3] is 3 µM.

The values are drawn from ChEMBL document CHEMBL2010771, “Studies toward novel peptidomimetic inhibitors of thioredoxin-thioredoxin reductase system” (J Med Chem, 2012).
